Assay results from PMC3553949 (Nucleic Acids Research, 2012).
Residue numbers refer to the chain shown, from its start. “Also recorded” adds a separate entry of the source. Non-standard residues stand in square brackets, D forms with d. No end group written: not given here. pT = C[C@@H](OP(=O)(O)O)[C@H](N)C(=O)O

Columns and labels:
EGFP-EZH2 [1] = assay type: cell-based, mouse; settings: 100 µM roscovitine, 2 h preincubation, HEK293T cells
How it was run: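 HEK293T cells were transfected (Jetprime) with EGFP-tagged mouse EZH2, then preincubated with the CDK inhibitor roscovitine before lysis. EGFP-EZH2 was probed by immunoblot with a rabbit antibody raised against the Thr416-phosphorylated peptide (residues 410–421) coupled to KLH. The antibody was affinity-purified on non-phospho and phospho-peptide–BSA columns. Detection was by ECL imaging.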

[2] = system: EZH2-FHA interaction (EGFP-EZH2 / GST-FHA of NIPP1); assay: Competition GST pull-down of EGFP-EZH2 with EZH2 dodecapeptides; assay type: binding; settings: 1 mM of the indicated EZH2 dodecapeptides
NIPP1 FHA domain = NIPP1 FHA domain (Homo sapiens, UniProt Q12972); assay: NMR titration; assay type: binding
How it was run: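 ¹⁵N-labelled NIPP1 FHA domain was expressed in E. coli grown in M9 with ¹⁵NH₄Cl, His₆-MBP tag removed by TEV, and purified by size exclusion. The domain (0.1 mM) in 20 mM BisTris pH 6.3, 50 mM NaCl, 5 mM DTT was titrated with increasing mouse EZH2 dodecapeptide concentrations at 298 K (500 MHz, 2D ¹H,¹⁵N HSQC). Kd came from nonlinear fitting of CSP versus peptide concentration.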

PP1 = PP1 associated with immunoprecipitated EGFP-EZH2; assay type: binding; settings: HEK293T cell lysates, immunoblot
How it was run: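 EGFP-EZH2 (wild-type or TP5 mutant; EGFP-βgal control) was transiently expressed in HEK293T cells and immunoprecipitated from lysates. Lysis buffers contained 20 mM NaF, 5 µM leupeptin, 0.5 mM PMSF and 0.5 mM benzamidine. Co-precipitated PP1 was detected by immunoblotting with ECL.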

EED, SUZ12 and RbAp48 = assay: PRC2 components in immunoprecipitated EGFP-EZH2 complexes; assay type: binding; settings: immunoblot, Supplementary Figure S5
EGFP-EZH2 [3] = assay: Phosphorylation status of EGFP-EZH2 TP mutants in cells; assay type: cell-based, mouse; settings: EGFP-EZH2 mutant from cells, immunoblot
How it was run: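 EGFP-tagged mouse EZH2 variants (EGFP alone as control) were expressed in cells and isolated by EGFP trap. Elution used 0.2 M glycine pH 2.5 for 90 s, immediately neutralised with 1 M Tris pH 10.8. Eluates were immunoblotted with a pan-phospho-Thr-Pro antibody and an affinity-purified phospho-Thr416 (pTP5) antibody. Blots were visualised by ECL and quantified by densitometry.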

endogenous NIPP1 = assay: Co-immunoprecipitation of EZH2 fusions with endogenous NIPP1; assay type: binding; settings: HEK293T cell lysates
NIPP1-FHA domain = assay: GST pull-down of EGFP-EZH2 TP mutants with GST-FHA; assay type: binding; settings: Thr to Ala mutants, n = 4
How it was run: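 Mouse EZH2 Thr→Ala mutants were made by site-directed mutagenesis in an EGFP-IRES-puro vector and transfected with Jetprime. Lysis buffers contained NaF, leupeptin, PMSF and benzamidine.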

EGFP-EZH2 [4] = assay: In vitro phosphorylation of EGFP-EZH2 by cyclinA/CDK2; assay type: biochemical, mouse; settings: autoradiography, γ32P-ATP, cyclinA/CDK2, 60 min, 30°C
How it was run: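 Purified EGFP-tagged mouse EZH2 was incubated 60 min at 30°C with recombinant cyclinA/CDK2 (bacterially expressed). Buffer: 20 mM Tris/HCl pH 7.5, 2 mM DTT, 0.1 mg/ml BSA, 2 mM MgAc, 100 µM ATP, with or without γ³²P-ATP.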

[5] = molecular target: NIPP1 FHA domain (15N-labelled, for NMR); assay: NMR titration
EZH2, EED and SUZ12 = assay: EGFP trap of EGFP-NIPP1 and co-precipitation of core PRC2 components; assay type: binding; settings: EGFP-NIPP1 WT or FHAm, HEK293T cell lysates
How it was run: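 EGFP-NIPP1 is expressed in HEK293T cells by plasmid transfection (Jetprime) and captured by EGFP trap from lysates. Lysis buffer contains 20 mM NaF, 5 µM leupeptin, 0.5 mM PMSF and 0.5 mM benzamidine. Co-precipitated proteins are detected by immunoblotting, using anti-EZH2 (AC-22), an in-house rabbit anti-EED raised against His-EED, and anti-SUZ12 (3C1.2).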

EGFP-EZH2 [6] = assay: In vitro dephosphorylation of EGFP-EZH2 by PP1; assay type: biochemical, mouse
How it was run: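 Mouse EGFP-EZH2 is expressed in HEK293T cells and isolated by immunoprecipitation or EGFP trap. It is incubated 30 min at 30°C in 50 mM Tris/HCl pH 7.5, 1 mM DTT, 0.1 mg/ml BSA with one of: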

CC[C@H](CO)Nc1nc(NCc2ccccc2)c2ncn(C(C)C)c2n1 [roscovitine]
binding of EGFP-EZH2 to GST-FHA (EGFP-EZH2 [1]): abolished | detection of EGFP-EZH2 by pTP5 antibody (EGFP-EZH2 [1]): not detected

ANSRCQ(p)TPIKMK [pTP5]
EZH2-FHA interaction in presence of peptide [2]: decreased EZH2-FHA interaction | saturation of binding (NIPP1 FHA domain; 10-fold molar excess of the peptide): Saturation was not achieved even after a 10-fold molar excess of the peptide | binding of purified FHA domain to EZH2-derived dodecapeptide (NIPP1 FHA domain; summary in Discussion): interacts rather poorly

EZH2-WT: EGFP- or Dam-tagged wild-type mouse EZH2
associated PP1 (PP1): contained the same amount of PP1 | abundance of EED, SUZ12 and RbAp48 in complex (EED, SUZ12 and RbAp48): equally abundant

EZH2-mTP5: EZH2 with Thr416 (TP5) mutated to Ala
associated PP1 (PP1): contained the same amount of PP1 | abundance of EED, SUZ12 and RbAp48 in complex (EED, SUZ12 and RbAp48): equally abundant | pTP5 signal (EGFP-EZH2 [3]): not detected | co-immunoprecipitation with endogenous NIPP1 (endogenous NIPP1): no longer co-immunoprecipitated with endogenous NIPP1 | binding of EZH2 TP mutant to GST-FHA (NIPP1-FHA domain): complete loss of binding | in vitro phosphorylation of EZH2 by CDK2 (EGFP-EZH2 [4]): moderately reduced

ANSRCQ[pT]PIKMK [EZH2 410-421 peptide, phosphorylated at Thr416 (pTP5)]
Kd [5]: 1900 µM

B1: EGFP-NIPP1: ectopically expressed EGFP-NIPP1 wild-type (protein)
chain: MAAAANSGSSLPLFDCPTWAGKPPPGLHLDVVKGDKLIEKLIIDEKKYYLFGRNPDLCDFTIDHQSCSRVHAALVYHKHLKRVFLIDLNSTHGTFLGHIRLEPHKPQQIPIDSTVSFGASTRAYTLREKPQTLPSAVKGDEKMGGEDDELKGLLGLPEEETELDNLTEFNTAHNKRISTLTIEEGNLDIQRPKRKRKNSRVTFSEDDEIINPEDVDPSVGRFRNMVQTAVVPVKKKRVEGPGSLGLEESGSRRMQNFAFSGGLYGGLPPTHSEAGSQPHGIHGTALIGGLPMPYPNLAPDVDLTPVVPSAVNMNPAPNPAVYNPEAVNEPKKKKYAKEAWPGKKPTPSLLI
modifications: left off: EGFP, end not stated, kept
co-precipitation of PRC2 components (EZH2, EED and SUZ12): Both EZH2 and EED co-precipitated; also recorded: SUZ12, which interacts directly with EZH2 but not with EED ([19]), only co-precipitated with the WT NIPP1 fusion

B2: FHA mutant: EGFP-NIPP1 with mutated FHA domain (protein)
chain: B1 chain with S68A, R69A, V70A, H71A
modifications: left off: EGFP, end not stated, kept
co-precipitation of PRC2 components (EZH2, EED and SUZ12): only EED co-sedimented

B3: NIPP1: recombinant His-NIPP1, or immunoprecipitated EGFP-NIPP1/PP1 complex (protein, UniProt Q12972 1-351, looked up)
Nuclear inhibitor of protein …: B1 chain
modifications: His tag
effect on PP1-mediated dephosphorylation of EGFP-EZH2 (EGFP-EZH2 [6]; 500 nM PP1, recombinant His-NIPP1 4.5 µM to 55 nM): abolished | dephosphorylation of EGFP-EZH2 by immunoprecipitated NIPP1/PP1 (EGFP-EZH2 [6]; after pretreatment with trypsin): the immunoprecipitate dephosphorylated EGFP-EZH2 | dephosphorylation of EGFP-EZH2 by immunoprecipitated NIPP1/PP1 (EGFP-EZH2 [6]; without trypsin pretreatment, co-precipitated PP1 present): not dephosphorylated
